In ChEMBL document CHEMBL2034864, “Synthesis, characterization, antimicrobial activities and QSAR studies of some 10a-phenylbenzo[b]indeno[1,2-e][1,4]thiazin-11(10aH)-ones” (2012):
≈ marks a conversion by molar mass, not a printed value. Calls of active or inactive are those of the source. The calls are words filed in the database; no cut-off is given here.

Experiments:
[1] = test system: Staphylococcus aureus; experiment: Antibacterial activity against Staphylococcus aureus MTCC 7443 after 24 hrs by serial dilution technique; format: functional; conditions: for MIC: Staphylococcus aureus, MTCC 7443, 24 h
Summary of the method: (§1)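 Compounds were dissolved in DMSO as stock, diluted to 100 µg/mL in Luria broth, then two-fold serially diluted from 100 to 1.56 µg/mL. Bacteria were grown in Luria broth at 37 °C, centrifuged and washed three times with PBS. They were inoculated into each dilution in triplicate and incubated 24 h at 37 °C. Growth was read visually and spectrophotometrically. Controls were penicillin, streptomycin and DMSO. MIC is in µmol/mL.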

[2] = test system: Escherichia coli; experiment: Antibacterial activity against Escherichia coli MTCC 42 after 24 hrs by serial dilution technique; format: functional; conditions: for MIC: Escherichia coli, MTCC 42, 24 h; summary of the method: as §1
[3] = test system: Candida albicans; experiment: Antifungal activity against Candida albicans MTCC 183 after 72 hrs by serial dilution technique; format: functional
Summary of the method: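 Compounds were dissolved in DMSO as stock, diluted to 100 µg/mL in potato dextrose broth, then two-fold serially diluted from 100 to 1.56 µg/mL. Fungi were grown in Sabouraud dextrose broth at 28 °C: A. fumigatus for 2–3 weeks, C. albicans for 48 h. Spores were centrifuged, washed in sterile water and inoculated in triplicate, then incubated 72 h at 28 °C. MIC was assigned by CFU assay. Controls were fluconazole and DMSO.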

[4] = test system: Aspergillus fumigatus; experiment: Antifungal activity against Aspergillus fumigatus MTCC 2550 after 72 hrs by serial dilution technique
[5] = test system: Bacillus subtilis; experiment: Antibacterial activity against Bacillus subtilis MTCC 441 after 24 hrs by serial dilution technique; format: functional; conditions: for MIC: Bacillus subtilis, MTCC 441, 24 h; summary of the method: as §1
[6] = test system: Pseudomonas aeruginosa; experiment: Antibacterial activity against Pseudomonas aeruginosa MTCC 7952 after 24 hrs by serial dilution technique; format: functional; conditions: for MIC: Pseudomonas aeruginosa, MTCC 7952, 24 h; summary of the method: as §1
[7] = Candida albicans, MTCC 183, 72 h
[8] = Aspergillus fumigatus, MTCC 2550, 72 h

COc1ccc(C23Sc4ccccc4N=C2c2ccccc2C3=O)cc1 (stereo unspecified)
-logMIC [1]: 0.85
MIC [1]: 140 µM (≈ 50 µg/mL)
-logMIC [2]: 1.15
MIC [2]: 70 µM (≈ 25 µg/mL)
MIC [3]: inactive
MIC [4]: inactive

Cc1ccc(C23Sc4cc(Br)ccc4N=C2c2ccccc2C3=O)cc1 (stereo unspecified)
-logMIC [5]: 1.53
MIC [5]: 29.8 µM (≈ 12.5 µg/mL)
-logMIC [1]: 0.92
MIC [1]: 119 µM (≈ 50.1 µg/mL)
-logMIC [2]: 1.23
MIC [2]: 59.4 µM (≈ 25 µg/mL)
-logMIC [6]: 1.23
MIC [6]: 59.4 µM (≈ 25 µg/mL)
-logMIC [3]: 0.92
MIC [3, 7]: 119 µM (≈ 50.1 µg/mL)
-logMIC [4]: 0.92
MIC [4, 8]: 119 µM (≈ 50.1 µg/mL)

O=C1c2ccccc2C2=Nc3ccccc3SC12c1ccccc1 (stereo unspecified)
-logMIC [5]: 1.12
MIC [5]: 76.4 µM (≈ 25 µg/mL)
-logMIC [1]: 0.82
MIC [1]: 153 µM (≈ 50 µg/mL)
-logMIC [2]: 1.42
MIC [2]: 38.2 µM (≈ 12.5 µg/mL)
-logMIC [6]: 1.42
MIC [6]: 38.2 µM (≈ 12.5 µg/mL)
-logMIC [3]: 1.12
MIC [3, 7]: 76.4 µM (≈ 25 µg/mL)
-logMIC [4]: 1.12
MIC [4, 8]: 76.4 µM (≈ 25 µg/mL)

Cc1ccc(C23Sc4cc(C)ccc4N=C2c2ccccc2C3=O)cc1 (stereo unspecified)
-logMIC [5]: 0.85
MIC [5]: 141 µM (≈ 50 µg/mL)
-logMIC [2]: 1.45
MIC [2]: 35.2 µM (≈ 12.5 µg/mL)
-logMIC [6]: 1.15
MIC [6]: 70.4 µM (≈ 25 µg/mL)
-logMIC [3]: 1.15
MIC [3, 7]: 70.4 µM (≈ 25 µg/mL)
-logMIC [4]: 0.85
MIC [4, 8]: 141 µM (≈ 50 µg/mL)

O=C1c2ccccc2C2=Nc3ccc(Br)cc3SC12c1ccc(Cl)cc1 (stereo unspecified)
-logMIC [5]: 1.55
MIC [5]: 28.4 µM (≈ 12.5 µg/mL)
-logMIC [1]: 2.15
MIC [1]: 7.1 µM (≈ 3.13 µg/mL)
-logMIC [2]: 1.24
MIC [2]: 56.9 µM (≈ 25.1 µg/mL)
-logMIC [6]: 1.24
MIC [6]: 57 µM (≈ 25.1 µg/mL)
-logMIC [3]: 1.55
MIC [3, 7]: 28.4 µM (≈ 12.5 µg/mL)
-logMIC [4]: 1.55
MIC [4, 8]: 28.4 µM (≈ 12.5 µg/mL)

COc1ccc(C23Sc4cc(OC)ccc4N=C2c2ccccc2C3=O)cc1 (stereo unspecified)
-logMIC [5]: 2.4
MIC [5]: 4 µM (≈ 1.55 µg/mL)
-logMIC [1]: 1.79
MIC [1]: 16.1 µM (≈ 6.24 µg/mL)
-logMIC [2]: 1.79
MIC [2]: 16.1 µM (≈ 6.24 µg/mL)
-logMIC [3]: 1.19
MIC [3, 7]: 64.5 µM (≈ 25 µg/mL)
-logMIC [4]: 1.19
MIC [4, 8]: 64.5 µM (≈ 25 µg/mL)

Cc1ccc2c(c1)SC1(c3ccccc3)C(=O)c3ccccc3C1=N2 (stereo unspecified)
-logMIC [5]: 0.83
MIC [5]: 146 µM (≈ 50 µg/mL)
-logMIC [1]: 2.35
MIC [1]: 4.5 µM (≈ 1.54 µg/mL)
-logMIC [6]: 1.13
MIC [6]: 73.3 µM (≈ 25 µg/mL)
-logMIC [3]: 1.44
MIC [3, 7]: 36.6 µM (≈ 12.5 µg/mL)
-logMIC [4]: 1.14
MIC [4, 8]: 73.2 µM (≈ 25 µg/mL)

O=C1c2ccccc2C2=Nc3ccccc3SC12c1ccc(Cl)cc1 (stereo unspecified)
-logMIC [5]: 1.46
MIC [5]: 34.6 µM (≈ 12.5 µg/mL)
-logMIC [1]: 0.86
MIC [1]: 138 µM (≈ 50.1 µg/mL)
-logMIC [2]: 2.37
MIC [2]: 4.3 µM (≈ 1.56 µg/mL)
MIC [3]: inactive
MIC [4]: inactive

O=C1c2ccccc2C2=Nc3ccc(Br)cc3SC12c1ccccc1 (stereo unspecified)
-logMIC [5]: 1.21
MIC [5]: 61.7 µM (≈ 25.1 µg/mL)
-logMIC [1]: 0.91
MIC [1]: 123 µM (≈ 50.1 µg/mL)
-logMIC [2]: 1.21
MIC [2]: 61.7 µM (≈ 25.1 µg/mL)
-logMIC [6]: 1.81
MIC [6]: 15.4 µM (≈ 6.26 µg/mL)
-logMIC [3]: 1.51
MIC [3, 7]: 30.8 µM (≈ 12.5 µg/mL)
-logMIC [4]: 1.51
MIC [4, 8]: 30.8 µM (≈ 12.5 µg/mL)

COc1ccc2c(c1)SC1(c3ccc(C)cc3)C(=O)c3ccccc3C1=N2 (stereo unspecified)
-logMIC [5]: 1.17
MIC [5]: 67.3 µM (≈ 25 µg/mL)
-logMIC [1]: 0.87
MIC [1]: 135 µM (≈ 50 µg/mL)
-logMIC [2]: 2.38
MIC [2]: 4.2 µM (≈ 1.56 µg/mL)
-logMIC [6]: 1.47
MIC [6]: 33.6 µM (≈ 12.5 µg/mL)
-logMIC [3]: 1.77
MIC [3, 7]: 16.8 µM (≈ 6.24 µg/mL)
-logMIC [4]: 1.17
MIC [4, 8]: 67.3 µM (≈ 25 µg/mL)

OC(Cn1cncn1)(Cn1cncn1)c1ccc(F)cc1F [FLUCONAZOLE]
MIC [3, 7]: 10.1 µM (≈ 3.09 µg/mL)
MIC [4, 8]: 10.1 µM (≈ 3.09 µg/mL)

Cc1ccc(C23Sc4ccccc4N=C2c2ccccc2C3=O)cc1 (stereo unspecified)
-logMIC [5]: 1.14
MIC [5]: 73.2 µM (≈ 25 µg/mL)
-logMIC [1]: 0.53
MIC [1]: 293 µM (≈ 100 µg/mL)
-logMIC [6]: 1.14
MIC [6]: 73.2 µM (≈ 25 µg/mL)
MIC [3]: inactive
MIC [4]: inactive

COc1ccc(C23Sc4cc(C)ccc4N=C2c2ccccc2C3=O)cc1 (stereo unspecified)
-logMIC [5]: 1.47
MIC [5]: 33.6 µM (≈ 12.5 µg/mL)
-logMIC [1]: 1.17
MIC [1]: 67.3 µM (≈ 25 µg/mL)
-logMIC [2]: 1.17
MIC [2]: 67.3 µM (≈ 25 µg/mL)
-logMIC [6]: 1.17
MIC [6]: 67.3 µM (≈ 25 µg/mL)
-logMIC [3]: 1.47
MIC [3, 7]: 33.6 µM (≈ 12.5 µg/mL)
-logMIC [4]: 0.87
MIC [4, 8]: 135 µM (≈ 50 µg/mL)

CN[C@@H]1[C@H](O[C@H]2[C@H](O[C@H]3[C@H](O)[C@@H](O)[C@H](N=C(N)N)[C@@H](O)[C@@H]3N=C(N)N)O[C@@H](C)[C@]2(O)C=O)O[C@@H](CO)[C@H](O)[C@H]1O [STREPTOMYCIN]
MIC [5]: 10.7 µM (≈ 6.22 µg/mL)
MIC [1]: 10.7 µM (≈ 6.22 µg/mL)
MIC [2]: 5.3 µM (≈ 3.08 µg/mL)
MIC [6]: 2.6 µM (≈ 1.51 µg/mL)

COc1ccc2c(c1)SC1(c3ccc(Cl)cc3)C(=O)c3ccccc3C1=N2 (stereo unspecified)
-logMIC [5]: 1.5
MIC [5]: 31.9 µM (≈ 12.5 µg/mL)
-logMIC [1]: 1.8
MIC [1]: 15.9 µM (≈ 6.23 µg/mL)
-logMIC [2]: 1.19
MIC [2]: 63.9 µM (≈ 25 µg/mL)
-logMIC [6]: 1.19
MIC [6]: 63.9 µM (≈ 25 µg/mL)
-logMIC [3]: 1.5
MIC [3, 7]: 31.9 µM (≈ 12.5 µg/mL)
-logMIC [4]: 1.5
MIC [4, 8]: 31.9 µM (≈ 12.5 µg/mL)

CC1(C)S[C@@H]2[C@H](NC(=O)Cc3ccccc3)C(=O)N2[C@H]1C(=O)O [PENICILLIN G]
MIC [5]: 4.6 µM (≈ 1.54 µg/mL)
MIC [1]: 4.6 µM (≈ 1.54 µg/mL)
MIC [2]: 37.4 µM (≈ 12.5 µg/mL)
MIC [6]: 18.7 µM (≈ 6.25 µg/mL)

COc1ccc2c(c1)SC1(c3ccccc3)C(=O)c3ccccc3C1=N2 (stereo unspecified)
-logMIC [5]: 1.15
MIC [5]: 70 µM (≈ 25 µg/mL)
-logMIC [1]: 0.85
MIC [1]: 140 µM (≈ 50 µg/mL)
-logMIC [6]: 1.46
MIC [6]: 35 µM (≈ 12.5 µg/mL)
MIC [3]: inactive
MIC [4]: inactive

COc1ccc(C23Sc4cc(Br)ccc4N=C2c2ccccc2C3=O)cc1 (stereo unspecified)
-logMIC [5]: 2.15
MIC [5]: 7.1 µM (≈ 3.1 µg/mL)
-logMIC [1]: 2.15
MIC [1]: 7.1 µM (≈ 3.1 µg/mL)
-logMIC [2]: 1.84
MIC [2]: 14.3 µM (≈ 6.24 µg/mL)
-logMIC [6]: 1.24
MIC [6]: 57.4 µM (≈ 25 µg/mL)
-logMIC [3]: 1.84
MIC [3, 7]: 14.3 µM (≈ 6.24 µg/mL)
-logMIC [4]: 1.84
MIC [4, 8]: 14.3 µM (≈ 6.24 µg/mL)

Cc1ccc2c(c1)SC1(c3ccc(Cl)cc3)C(=O)c3ccccc3C1=N2 (stereo unspecified)
-logMIC [5]: 1.18
MIC [5]: 66.5 µM (≈ 25 µg/mL)
-logMIC [2]: 1.18
MIC [2]: 66.6 µM (≈ 25 µg/mL)
-logMIC [6]: 1.18
MIC [6]: 66.6 µM (≈ 25 µg/mL)
-logMIC [3]: 1.18
MIC [3, 7]: 66.6 µM (≈ 25 µg/mL)
-logMIC [4]: 0.88
MIC [4, 8]: 133 µM (≈ 50.1 µg/mL)
